Test results from ChEMBL document CHEMBL1142060, “Dysoxylins A-D, tetranortriterpenoids with potent anti-RSV activity from Dysoxylum gaudichaudianum” (J Nat Prod, 2007).
Converted amounts (≈) assume the structure as drawn.

What was measured:
[1] = system: Respiratory syncytial virus; assay: Antiviral activity against RSV A2 in MA104 cells by plaque reduction assay; format: functional, organism-based; conditions: human respiratory syncytial virus
In short: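 MA-104 monolayers infected with 200 PFU/well RSV A2, adsorbed 2.5 h at 37 °C in serum-free MEM. Inoculum removed and agarose overlay added; each compound dilution plated in duplicate. Plaques counted after 4 days and expressed as percent of control. EC50 (µg/mL) derived by regression of mean percent of control at each concentration.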

[2] = system: Respiratory syncytial virus; assay: Antiviral activity against RSV A2 in MA104 cells by CPE assay; format: functional, organism-based; conditions: human respiratory syncytial virus
In short: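 RSV strain A2 grown in MA-104 cells; cells passaged in MEM with 9% fetal bovine serum and 0.1% NaHCO3. Cytopathic-effect inhibition read-out. Activity expressed as 50% effective concentration (EC50) in µg/mL.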

SMILES	EC50 [1]	IC50 [1]	EC50 [2]	IC50 [2]
NC(=O)c1ncn([C@@H]2O[C@H](CO)[C@@H](O)[C@H]2O)n1 [RIBAVIRIN]	20 µg/mL (≈ 81.9 µM)	460 µg/mL (≈ 1880 µM)	3.6 µg/mL (≈ 14.7 µM)	180 µg/mL (≈ 737 µM)
CC(=O)O[C@H]1C[C@H]2[C@](C)(C3=CC[C@@H](C4COC(=O)C4)[C@@]31C)[C@H](OC(=O)/C=C(\C)C(C)C)[C@@H]1OC[C@]3(C)[C@H](O)C[C@H](OC(C)=O)[C@@]2(C)[C@@H]13 (stereo partly drawn) [DYSOXYLIN D]	40 µg/mL (≈ 60.9 µM)	42 µg/mL (≈ 63.9 µM)	1 µg/mL (≈ 1.52 µM)	> 200 µg/mL
C/C=C(/C)C(=O)O[C@@H]1[C@@H]2OC[C@]3(C)[C@H](O)C[C@H](OC(C)=O)[C@@](C)([C@@H]23)[C@H]2C[C@H](OC(C)=O)[C@]3(C)C(=CC[C@H]3C3COC(=O)C3)[C@]12C (stereo partly drawn) [DYSOXYLIN A]	150 µg/mL (≈ 239 µM)	112 µg/mL (≈ 178 µM)	2 µg/mL (≈ 3.18 µM)	150 µg/mL (≈ 239 µM)
CC(=O)O[C@H]1C[C@H]2[C@](C)(C3=CC[C@@H](C4COC(=O)C4)[C@@]31C)[C@H](OC(=O)c1ccccc1)[C@@H]1OC[C@]3(C)[C@H](O)C[C@H](OC(C)=O)[C@@]2(C)[C@@H]13 (stereo partly drawn) [DYSOXYLIN B]	30 µg/mL (≈ 46.1 µM)	7 µg/mL (≈ 10.8 µM)	4 µg/mL (≈ 6.15 µM)	16 µg/mL (≈ 24.6 µM)
CCC(C)C(=O)O[C@@H]1[C@@H]2OC[C@]3(C)[C@H](O)C[C@H](OC(C)=O)[C@@](C)([C@@H]23)[C@H]2C[C@H](OC(C)=O)[C@]3(C)C(=CC[C@H]3C3COC(=O)C3)[C@]12C (stereo partly drawn) [DYSOXYLIN C]	146 µg/mL (≈ 231 µM)	52 µg/mL (≈ 82.4 µM)	–	–
